Experimental data reported in publication PMC10558795 (Redox Biology, 2023).
Structures can show the parent of a compound that is named as a salt. Where two headings read alike, the source gives them in different places.

Legend:
[1] = test system: NRF2 activity (NQO1-YFP signal, CDDO-activated); experiment: High-throughput screen and dose response: NRF2 activity; type: cell-based, human
Outline: (§1)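 NQO1-YFP H1299 reporter cells (YFP in NQO1 intron 1, constitutive mCherry) were seeded 1000/well in 384-well plates and cultured overnight. Primary screen: 1 μM compound in 0.1% DMSO, one well each, with CDDO 200 nM and 0.1% DMSO controls. Retests used 10-point serial dilutions from 10 µM in triplicate, with brusatol control. Imaged at 0, 24, 48, 64 h (YFP = NRF2 activity, mCherry = viability); IC₅₀ by curve fit.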

[2] = test system: NQO1-YFP H1299 cells; experiment: Cell viability; type: cell-based, human
Outline: as §1

[3] = test system: KYSE70 cells; experiment: High-content cytotoxicity screen; type: cell-based, human
Outline: (§2)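 Cells were seeded at 1200/well in 384-well plates and cultured overnight. Test compound was added at […] serial dilution from 10 µM, in triplicate, for 3 days. Controls were 0.1% DMSO (negative), 30 µM benzethonium chloride and 0.1% Triton X-100 added just before staining (positive). Cells were stained with 0.5 µg/ml Hoechst and 100 nM YOYO1, four 4× images per well. Normalized total-cell and dead-cell percentages were fitted for IC₅₀.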

[4] = test system: KYSE180 cells; experiment: High-content cytotoxicity screen; type: cell-based, human
Outline: as §2

[5] = test system: NRF2 and NQO1 expression in NRF2^Mut-KYSE70 cells; experiment: Western blotting of NRF2 and NQO1 expression in KYSE70 cells; type: cell-based, human
Outline: (§3)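 Nuclear and cytosolic fractions prepared with an extraction kit, or whole-cell lysates in RIPA buffer. Proteins separated by SDS-PAGE, transferred to nitrocellulose, blocked and probed with primary antibody overnight at 4 °C. Chemiluminescence detected on film and quantified by densitometry; band data as mean ± SD, Student's t-test.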

[6] = test system: NRF2 and NQO1 expression in NRF2^Mut-KYSE180 cells; experiment: Western blotting of NRF2 and NQO1 expression in KYSE180 cells; type: cell-based, human
Outline: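 NRF2-mutant KYSE180 cells (37 °C, 5% CO₂) treated with test compound; nuclear and cytosolic fractions prepared with a nuclear extraction kit. Proteins separated by SDS-PAGE onto nitrocellulose, primary antibody overnight at 4 °C, chemiluminescence on film. Bands quantified by densitometry, mean ± SD, Student's t-test.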

[7] = test system: human NRF2 target genes in KYSE70 cells; experiment: RNAseq of KYSE70 cells; type: cell-based; details: PYR 10 μM for 72 h, MIT 20 nM for 72 h
Outline: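 Total RNA from treated and control cells made into Illumina libraries and sequenced (150 bp). Reads aligned to hg38 with RefSeq annotation and counted per gene; DEGs called by fold-change cut-off and corrected p-values. Gene set enrichment analysis performed; overall NRF2 target-gene mRNA level calculated on natural log scale.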

[8] = test system: NFE2L2 mRNA and NRF2 target genes; experiment: qPCR of NFE2L2 mRNA and NRF2 target genes; type: cell-based, human
Outline: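 Gene expression quantified by real-time PCR using gene-specific primers and TaqMan probes on a 96-well real-time PCR system.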

[9] = test system: ABCG2 and TOP2A expression; experiment: ABCG2 and TOP2A expression in KYSE70 cells; type: cell-based, human
[10] = test system: global translation; experiment: Protein synthesis assay; type: cell-based, human; details: KYSE70; PYR 10 μM, MIT 20 nM; CHX positive control
Outline: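 KYSE70 cells (37 °C, 5% CO₂) seeded at 2000 cells/well in 96-well plates; exposed to test compound or cycloheximide (positive control) in triplicate. Global translation measured with a commercial protein synthesis assay kit per manufacturer's protocol; cells imaged on a high-content imager.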

[11] = target: NRF2-ARE binding (Homo sapiens, UniProt Q16236, W24C); experiment: ELISA-based TransAM NRF2-ARE binding assay with KYSE70 nuclear extracts
Chain of NRF2-ARE binding (Q16236 whole entry W24C): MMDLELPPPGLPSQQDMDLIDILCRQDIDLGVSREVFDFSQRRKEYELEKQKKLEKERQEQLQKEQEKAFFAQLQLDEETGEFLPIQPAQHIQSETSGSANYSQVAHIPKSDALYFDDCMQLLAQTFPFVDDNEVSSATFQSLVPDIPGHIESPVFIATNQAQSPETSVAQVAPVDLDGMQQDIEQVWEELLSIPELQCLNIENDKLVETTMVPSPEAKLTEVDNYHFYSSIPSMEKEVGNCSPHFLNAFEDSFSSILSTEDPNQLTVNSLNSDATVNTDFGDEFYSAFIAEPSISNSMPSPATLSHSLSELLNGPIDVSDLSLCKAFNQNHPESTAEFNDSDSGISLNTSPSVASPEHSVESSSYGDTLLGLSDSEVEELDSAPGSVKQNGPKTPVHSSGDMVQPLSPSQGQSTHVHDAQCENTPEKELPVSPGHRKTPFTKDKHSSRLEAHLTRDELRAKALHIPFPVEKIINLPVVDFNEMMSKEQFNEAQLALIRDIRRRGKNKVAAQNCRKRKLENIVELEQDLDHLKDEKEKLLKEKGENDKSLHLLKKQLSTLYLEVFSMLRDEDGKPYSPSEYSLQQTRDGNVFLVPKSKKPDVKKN
Outline: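 TransAM ELISA: nuclear extract from untreated KYSE70 cells (20 μg/well) added to wells containing ARE oligonucleotide. Test compound, competitor or mutated competitor added, then 1 h incubation with mild agitation and washing. Anti-NRF2 antibody 1 h, then HRP-conjugated secondary antibody and substrate; A450nm read.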

[12] = target: NRF2 (NRF2^Mut-KYSE180) (Homo sapiens, UniProt Q16236, D77V); experiment: CHX chase analysis of NRF2 half-life in KYSE180 cells; type: cell-based; details: PYR 10 μM, MIT 20 nM
Chain of NRF2 (NRF2^Mut-KYSE180) (Q16236 whole entry D77V): as the sequence (Q16236 whole entry W24C) above, with C24W, D77V counted along it
Outline: (§4)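 Cells were grown in RPMI1640 GlutaMAX with 10% FBS and 1% penicillin/streptomycin at 37 °C, 5% CO₂. They were pre-incubated 4 h with test compound, then given 200 μg/ml cycloheximide to block protein synthesis. Cells were harvested at set time points after cycloheximide. Total lysates were run on SDS-PAGE and blotted for NRF2 and GAPDH, and band densities were used to calculate NRF2 half-life.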

[13] = target: NRF2 (NRF2^WT-KYSE450) (Homo sapiens, UniProt Q16236); experiment: CHX chase analysis of NRF2 half-life in KYSE450 cells; type: cell-based; details: PYR 10 μM, MIT 20 nM
Chain of NRF2 (NRF2^WT-KYSE450) (Q16236 whole entry): as the sequence (Q16236 whole entry W24C) above, with C24W counted along it
Outline: as §4

[14] = 90 mg/m^2, intravenous injection, cited from earlier work
[15] = test system: NRF2 expression in NRF2^WT-KYSE450 cells; experiment: NRF2 expression in KYSE450 cells; type: cell-based, human
Outline: as §3

[16] = read-out: NRF2 inhibition (IC50), H1299-NQO1-YFP cells, CDDO-activated YFP signal
[17] = read-out: Cell viability (IC50), H1299-NQO1-YFP cells
[18] = read-out: Cell death (IC50), KYSE70, 3 days
[19] = read-out: Cell proliferation (IC50), KYSE70, 3 days
[20] = read-out: Cell death (IC50), KYSE180, 3 days
[21] = read-out: Cell proliferation (IC50), KYSE180, 3 days
[22] = Homo sapiens, NCI-H1299, read-out: NRF2 inhibition (IC50, μM)
[23] = Homo sapiens, NCI-H1299, read-out: Cell viability (IC50, μM)
[24] = Homo sapiens, KYSE-70, 72 h, read-out: Cell proliferation (IC50, μM)
[25] = Homo sapiens, KYSE-180, 72 h, read-out: Cell proliferation (IC50, μM)
[26] = Homo sapiens, KYSE-70, 72 h, read-out: Cell death (IC50, μM)

Q: Which results are given for `CN1CC[C@@]2(C)c3cc(O)ccc3N(C)[C@@H]12` [Eseroline fumarate]?
A: IC50 [1, 16]: 0.26 µM; IC50 [2, 17]: > 10 µM; IC50 [3, 18]: > 10 µM; IC50 [3, 19]: 10 µM; IC50 [4, 20]: > 10 µM; IC50 [4, 21]: > 10 µM

Q: For `CCOc1ccc2c(c1)C(C)=CC(C)(C)N2` [Ethoxyquin], which IC50 [1, 22] is on record?
A: The IC50 was 0.29 µM.

Q: And the IC50 [2, 23]?
A: The IC50 was > 10 µM.

Q: And the IC50 [3, 24]?
A: Its IC50 is > 10 µM.

Q: What about the IC50 [4, 25] of the same compound?
A: Its IC50 is > 10 µM.

Q: Which IC50 [1, 22] does the source give for `CCC(NC(C)C)C(O)c1ccc(O)c(O)c1` (stereo not shown) [Isoetharine mesylate] here?
A: The IC50 was 0.49 µM.

Q: What about the IC50 [2, 23] of the same compound?
A: Its IC50 is > 10 µM.

Q: What about the IC50 [3, 24] of the same compound?
A: The IC50 was > 10 µM.

Q: What about the IC50 [4, 25] of the same compound?
A: Its IC50 is > 10 µM.

Q: What does the source list for `CC(C)NC[C@H](O)c1ccc(O)c(O)c1` [Isoproterenol bitratrate]?
A: IC50 [1, 16]: 0.43 µM; IC50 [2, 17]: > 10 µM; IC50 [3, 18]: > 10 µM; IC50 [3, 19]: 4.9 µM; IC50 [4, 20]: > 10 µM; IC50 [4, 21]: > 10 µM

Q: For `CC(C)NCC(O)c1ccc(O)c(O)c1` (stereo not shown) [Isoproterenol hydrochloride], which IC50 [1, 22] is on record?
A: Its IC50 is 0.84 µM.

Q: What about the IC50 [2, 23] of the same compound?
A: Its IC50 is > 10 µM.

Q: And the IC50 [3, 26]?
A: Its IC50 is > 10 µM.

Q: What about the IC50 [3, 24] of the same compound?
A: Its IC50 is 5.2 µM.

Q: What about the IC50 [4, 25] of the same compound?
A: The IC50 was > 10 µM.

Q: Which results are given for `O=C1c2c(O)ccc(O)c2C(=O)c2c(NCCNCCO)ccc(NCCNCCO)c21` [MIT, mitoxantrone dihydrochloride]?
A: IC50 [1, 22]: 0.035 µM; IC50 [2, 23]: > 10 µM; IC50 [3, 26]: 0.00324 µM; IC50 [3, 24]: 0.00584 µM; IC50 ([4]; Homo sapiens, KYSE-180, 72 h, read-out: Cell death (IC50, μM)): 0.00522 µM; IC50 [4, 25]: 0.00457 µM; Expression of nuclear NRF2 and cytoplasmic NQO1 ([5]; KYSE70 cells): inhibited the expression of nuclear NRF2 and cytoplasmic NQO1 in a dose- and time-dependent manner; Expression of nuclear NRF2 and cytoplasmic NQO1 [6]: inhibited the expression of nuclear NRF2 and cytoplasmic NQO1 in a dose- and time-dependent manner; Overall mRNA expression level of human NRF2 target genes [7]: significantly reduced; NFE2L2 mRNA and NRF2 target genes (AKR1B10, AKR1C2, AKR1C3, PGD, SLC7A11, TKT) by qPCR [8]: downregulation; ABCG2 and TOP2A expression [9]: increased; Global translation [10]: Neither PYR (10 μM) nor MIT (20 nM) inhibited global translation; NRF2-ARE binding activity [11]: did not observe any changes; Effect on NRF2 half-life [12]: shortened NRF2 half-life; Effect on NRF2 half-life [13]: not changed; Cmax in the plasma [14]: 6430 ± 2430 ng/mL; Cmax ([14]; read-out: Cmax in the plasma): 12.4 ± 4.7 µM

Q: What does the source list for `CN(Cc1cnc2nc(N)nc(N)c2n1)c1ccc(C(=O)N[C@@H](CCC(=O)O)C(=O)O)cc1` [MTX, methotrexate]?
A: NRF2 expression ([5]; NRF2^Mut-KYSE70 cells): significantly inhibited NRF2 expression; NRF2 expression [15]: significantly inhibited NRF2 expression

Q: Which IC50 [1, 22] does the source give for `Nc1nc(N)c2nc(-c3ccccc3)c(N)nc2n1` [Triamterene] here?
A: The IC50 was 0.72 µM.

Q: And the IC50 [2, 23]?
A: Its IC50 is 3.7 µM.

Q: And the IC50 [3, 26]?
A: The IC50 was > 10 µM.

Q: What about the IC50 [3, 24] of the same compound?
A: Its IC50 is 7.7 µM.

Q: What about the IC50 [4, 25] of the same compound?
A: Its IC50 is > 10 µM.
